According to ChEMBL document CHEMBL1124751, “Synthesis of perfluoroalkylated xylitol ethers and esters: new surfactants for biomedical uses” (J Med Chem, 1990):
Values after ≈ are worked out from the molar mass of the structure shown. Each block holds one molecule with its values, some of them ahead of it.

Assays:
[1] = system: Mus musculus; assay: Toxicity in mice when dispersed in Pluronic F-68 in […] aqueous NaCl of 42 g/22 g per L at the concentration of 1035 mg/kg body weight; format: functional
Procedure, shortened: (§1)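 Single tail-vein injection into mice of about 20 g, about 0.5 mL (25 mL/kg body weight) per animal. The test article was a solution or dispersion of surfactant in Pluronic F-68, given as g compound/g Pluronic per L, in 9‰ aqueous NaCl. Symptoms, behavior, mortality and body-weight gain were recorded for 80 days after injection. Survival was reported as survivors/injected in a series of 10 mice.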

[2] = system: Mus musculus; assay: Toxicity in mice when dispersed in Pluronic F-68 in […] aqueous NaCl of 50 g/15 g per L at the concentration of 1187 mg/kg body weight; format: functional; procedure, shortened: as §1
[3] = Solubility was determined; format: physicochemical
[4] = Viability inhibition towards Namalva Lymphoblastoid Cell Culture at the concentration of 0.05 g/L after dispersion in pluronic F-68; format: functional
Procedure, shortened: (§2)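 Namalva lymphoblastoid suspension culture (RPMI with 10% fetal calf serum, 37 °C, 7% CO2). 2 mL medium at about 3.10^5 cells/mL was mixed with 2 mL test solution, in five flasks, with a reference series in parallel. Cells were counted after 4 days of incubation, and viability was read by Trypan Blue exclusion. Results are % vs controls.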

[5] = Percent hemolysis for an erythrocyte suspension at 1% hemocrait at the concentration of 20 g/10 g per L; format: functional, Homo sapiens
Procedure, shortened: (§3)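 Washed human red cells at 1% hematocrit (8-9 × 10^7 cells/mL) in phosphate saline pH 7.4 were mixed 1:1 with surfactant/Pluronic F-68 dispersion in 9‰ NaCl and shaken 1 h at 37 °C. After centrifugation, supernatant hemoglobin was read at 540 nm. % hemolysis = 100 (OD_test − OD_NaCl)/(OD_H2O − OD_NaCl), with 9‰ NaCl as the 0% control and water as the 100% control.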

[6] = Hemolytic effect on human red blood cells when dispersed in Pluronic F-68 at the concentration of 40 g/20 g per L; format: functional
Procedure, shortened: (§4)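 Human erythrocytes were freed of plasma and buffy coat (3300 rpm, 10 min, 10 °C), washed three times in isotonic phosphate saline pH 7.4, then suspended at 1% hematocrit. 2 mL suspension plus an equal volume of surfactant dispersion in Pluronic F-68 / 9‰ NaCl (g compound/g Pluronic per L) was shaken 1 h at 37 °C. Hemolysis was scored visually (0 to ++++).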

[7] = Viability inhibition towards Namalva Lymphoblastoid Cell Culture at the concentration of 0.1 g/L; format: functional; procedure, shortened: as §2
[8] = Percent hemolysis for an erythrocyte suspension at 1% hemocrait at the concentration of 20 g/ L; format: functional, Homo sapiens; procedure, shortened: as §3
[9] = Hemolytic effect on human red blood cells when dispersed in Pluronic F-68 at the concentration of 10 g/1g per L; format: functional; procedure, shortened: as §4
[10] = Growth and viability inhibition towards Namalva Lymphoblastoid Cell Culture at the concentration of 0.05 g/L after dispersion in pluronic F-68; format: functional
[11] = Percent hemolysis for an erythrocyte suspension at 1% hemocrait at the concentration of 10 g/1g per L; format: functional, Homo sapiens; procedure, shortened: as §3
[12] = Hemolytic effect on human red blood cells when dispersed in Pluronic F-68 at the concentration of 20 g/10 g per L; format: functional; procedure, shortened: as §4
[13] = Growth inhibition towards Namalva Lymphoblastoid Cell Culture at the concentration of 0.05 g/L after dispersion in pluronic F-68; format: functional; settings: in the assay text read “concentration of 0.1 g/L” for “concentration of 0.05 g/L”; procedure, shortened: as §2
[14] = Growth inhibition towards Namalva Lymphoblastoid Cell Culture at the concentration of 0.1 g/L; format: functional; procedure, shortened: as §2
[15] = Growth and viability inhibition towards Namalva Lymphoblastoid Cell Culture after resowing at the concentration of 0.1 g/L; format: functional
Procedure, shortened: (§5)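 Namalva lymphoblastoid cells in suspension (RPMI, 10% fetal calf serum, 37 °C, 7% CO2). Five flasks per test, each with 2 mL medium at about 3.10^5 cells/mL plus 2 mL test solution, alongside a reference series. After 4 days the compound was removed. Cells were washed and resown in 4 mL medium, and growth and viability were reported as % vs controls.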

[16] = system: Mus musculus; assay: Toxicity in mice when dispersed in Pluronic F-68 in […] aqueous NaCl of 20 g/10 g per L at the concentration of 455,mg/Kg body weight; format: functional; procedure, shortened: as §1
[17] = Percent hemolysis for an erythrocyte suspension at 1% hemocrait at the concentration of 10 g/ L; format: functional, Homo sapiens; procedure, shortened: as §3
[18] = Viability inhibition towards Namalva Lymphoblastoid Cell Culture at the concentration of 0.1 g/L and after detoxification on anionic exchanger; format: functional; procedure, shortened: as §2
[19] = Growth inhibition towards Namalva Lymphoblastoid Cell Culture at the concentration of 0.2 g/L; format: functional; procedure, shortened: as §2
[20] = Viability inhibition towards Namalva Lymphoblastoid Cell Culture at the concentration of 0.2 g/L; format: functional; procedure, shortened: as §2
[21] = system: Mus musculus; assay: Toxicity in mice when dispersed in Pluronic F-68 in […] aqueous NaCl of 0.1 g and at the concentration of 2,mg/Kg body weight; format: functional; procedure, shortened: as §1
[22] = Growth and viability inhibition towards Namalva Lymphoblastoid Cell Culture after resowing at the concentration of 0.2 g/L; format: functional; procedure, shortened: as §5
[23] = Hemolytic effect on human red blood cells when dispersed in Pluronic F-68 at the concentration of 10 g/2.5g per L; format: functional; procedure, shortened: as §4
[24] = Hemolytic effect on human red blood cells when dispersed in Pluronic F-68 at the concentration of 20 g/5 g per L; format: functional; procedure, shortened: as §4
[25] = system: Mus musculus; assay: Toxicity in mice when dispersed in Pluronic F-68 in […] aqueous NaCl of 40 g/10 g per L at the concentration of 1034 mg/kg body weight; format: functional
[26] = Hemolytic effect on human red blood cells when dispersed in Pluronic F-68 at the concentration of 40 g/10 g per L; format: functional; procedure, shortened: as §4
[27] = system: Mus musculus; assay: Toxicity in mice when dispersed in Pluronic F-68 in […] aqueous NaCl of 15 g/3.73g per L at the concentration of 371 mg/kg body weight; format: functional; procedure, shortened: as §1
[28] = Growth inhibition towards Namalva Lymphoblastoid Cell Culture at the concentration of 0.1 g/L and after detoxification on anionic exchanger; format: functional; procedure, shortened: as §2
[29] = system: Mus musculus; assay: Toxicity in mice when dispersed in Pluronic F-68 in […] aqueous NaCl of 20 g/5 g per L at the concentration of 491 mg/kg body weight; format: functional; procedure, shortened: as §1
[30] = Growth and viability inhibition towards Namalva Lymphoblastoid Cell Culture after resowing at the concentration of 0.1 g/L and after detoxification on anionic exchanger; format: functional; procedure, shortened: as §5
[31] = Percent hemolysis for an erythrocyte suspension at 1% hemocrait at the concentration of 1 g/0.05 g per L; format: functional, Homo sapiens; procedure, shortened: as §3
[32] = Hemolytic effect on human red blood cells when dispersed in Pluronic F-68 at the concentration of 20 g/1 g per L; format: functional; procedure, shortened: as §4
[33] = Hemolytic effect on human red blood cells when dispersed in Pluronic F-68 at the concentration of 1 g/0.05 g per L; format: functional; procedure, shortened: as §4
[34] = Percent hemolysis for an erythrocyte suspension at 1% hemocrait at the concentration of 1 g/L; format: functional, Homo sapiens; procedure, shortened: as §3
[35] = system: Mus musculus; assay: Toxicity in mice when dispersed in Pluronic F-68 in […] aqueous NaCl of 20 g/10 g per L at the concentration of 443 mg/kg body weight; format: functional; procedure, shortened: as §1
[36] = system: Mus musculus; assay: Toxicity in mice when dispersed in Pluronic F-68 in […] aqueous NaCl of 0.1 g at the concentration of 2,mg/Kg body weight; format: functional; procedure, shortened: as §1
[37] = Hemolytic effect on human red blood cells when dispersed in Pluronic F-68 at the concentration of 10 g/5g per L; format: functional; procedure, shortened: as §4

SMILES: OCC(O)C(O)C(O)COC/C=C/C(F)(F)C(F)(F)C(F)(F)C(F)(F)C(F)(F)C(F)(F)C(F)(F)C(F)(F)F (stereo not given)
Survival ratio [1]: 8
Survival ratio [2]: 5
solubility [3]: 50 µg/mL (≈ 81.9 µM)
Viability [4]: 98%
Hemolysis [5]: 0%
Activity [6]: 65.6 mM
Viability [7]: 97%
Hemolysis [8]: 0%
Activity [9]: 16.4 mM
Resowing [10]: 115%
Hemolysis [11]: 0%
Activity [12]: 32.8 mM
Growth [13]: 108%
Growth [14]: 78%
Resowing [15]: 100%
Survival ratio [16]: 10
Hemolysis [17]: 0%

SMILES: OCC(O)C(O)C(O)COC/C=C/C(F)(F)C(F)(F)C(F)(F)C(F)(F)C(F)(F)C(F)(F)F (stereo not given)
Viability [18]: 93%
Growth [19]: 86%
Viability [20]: 98%
Survival ratio [21]: 10
solubility [3]: < 1000 µg/mL
Resowing [22]: 95%
Activity [23]: 19.6 mM
Viability [7]: 80%
Activity [24]: 39.2 mM
Survival ratio [25]: 0
Activity [26]: 78.4 mM
Growth [14]: 23%
Survival ratio [27]: 10
Resowing [15]: 96%
Growth [28]: 78%
Survival ratio [29]: 8
Resowing [30]: 105%

solubility [3]: < 10 µg/mL
SMILES: O=C(CCC(F)(F)C(F)(F)C(F)(F)C(F)(F)C(F)(F)C(F)(F)C(F)(F)C(F)(F)F)OCC(O)C(O)C(O)CO (stereo not given)

SMILES: OCC(O)C(O)C(O)COC/C=C/C(F)(F)C(F)(F)C(F)(F)C(F)(F)F (stereo not given)
Viability [18]: 95%
Hemolysis [31]: 0%
Activity [32]: 48.7 mM
solubility [3]: < 5000 µg/mL
Activity [33]: 2.4 mM
Viability [7]: 87%
Hemolysis [34]: 0%
Survival ratio [35]: 9
Survival ratio [36]: 10
Growth [14]: 32%
Resowing [15]: 106%
Growth [28]: 125%
Activity [37]: 24.4 mM
Resowing [30]: 105%

solubility [3]: 500 µg/mL (≈ 1050 µM)
SMILES: O=C(CCC(F)(F)C(F)(F)C(F)(F)C(F)(F)C(F)(F)F)OCC(O)C(O)C(O)CO (stereo not given)
